ChEMBL document CHEMBL4428054, “Synthesis of Fluorescent Binaphthyl Amines That Bind c-MYC G-Quadruplex DNA and Repress c-MYC Expression” (J Med Chem, 2016)

Legend:
Format in all cases: nucleic-acid assay
dsDNA = assay: Stabilization of 5'-FAM and 3'-TAMRA-labeled dsDNA (unknown origin) assessed as change in melting temperature at 1 uM by FRET assay
Outline: (§1)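 FRET melting of dual-labelled (5′-FAM/3′-TAMRA) promoter quadruplexes or duplex in 60 mM potassium cacodylate buffer, pH 7.4. ΔTm is taken against ligand-free Tm. The ligand was tested across a concentration series. Maximum measurable Tm is 93 °C.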

Quadruplex DNA [1] = assay: Stabilization of 5'-FAM and 3'-TAMRA-labeled c-KIT2 G-quadruplex (unknown origin) assessed as change in melting temperature at 1 uM by FRET assay; conditions: unidentified; outline: as §1
Quadruplex DNA [2] = assay: Stabilization of 5'-FAM and 3'-TAMRA-labeled k-RAS G-quadruplex (unknown origin) assessed as change in melting temperature at 1 uM by FRET assay; conditions: unidentified; outline: as §1
Quadruplex DNA [3] = assay: Stabilization of 5'-FAM and 3'-TAMRA-labeled c-MYC G-quadruplex (unknown origin) assessed as change in melting temperature at 1 uM by FRET assay; conditions: unidentified; outline: as §1
Quadruplex DNA [4] = assay: Stabilization of 5'-FAM and 3'-TAMRA-labeled c-KIT1 G-quadruplex (unknown origin) assessed as change in melting temperature at 1 uM by FRET assay; conditions: unidentified; outline: as §1

SMILES: O=C(O)c1ccc(Nc2ccc(-c3ccc(Nc4ccc(C(=O)O)cc4)c4ccccc34)c3ccccc23)cc1
- ΔTm (dsDNA): 0.5 °C
- ΔTm (Quadruplex DNA [1]): 2.8 °C
- ΔTm (Quadruplex DNA [2]): 3.8 °C
- ΔTm (Quadruplex DNA [3]): 4.5 °C
- ΔTm (Quadruplex DNA [4]): 2.5 °C
